In ChEMBL document CHEMBL1121938, “Hypocholesterolemic and antiaggregatory properties of 2-hydroxytetronic acid redox analogues an their relationship to clofibric acid” (1982):

Assays:
[1] = test system: Rattus norvegicus; test: Effect of compound was measured on serum total cholesterol in male Dawley rats at the dose of 0.2 mmol/kg (day+7).; assay type: functional, organism-based
Outline: (§1)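 Serum total cholesterol was measured enzymatically on a bichromatic analyzer. Serum was separated after clotting on ice (2000g, 10 min), held at 4 °C and assayed within 48 h. Rats were male Sprague-Dawley on a high-cholesterol diet, n = 6, dosed orally twice daily for 14 days in 0.25% methylcellulose (1.0 mL/100 g). They were fasted 16-18 h before each bleed. Results are in mg/dL ± SD.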

[2] = test system: Rattus norvegicus; test: Effect of compound was measured on serum total cholesterol in male Dawley rats at the dose of 0.2 mmol/kg (day-1).; assay type: functional, organism-based; outline: as §1
[3] = test system: Rattus norvegicus; test: Effect of compound was measured on serum total triglycerides in male Dawley rats at the dose of 0.2 mmol/kg (day+10).; assay type: functional, organism-based
Outline: (§2)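 Serum triglycerides were measured with an enzymatic triglyceride reagent on a bichromatic analyzer. Rats were male Sprague-Dawley (180-210 g) fed a high-cholesterol diet, n = 6 per group, dosed orally twice daily for 14 days in 0.25% methylcellulose or vehicle. They were fasted 16-18 h before blood collection on days -1, +4, +7, +10 (orbital plexus, light ether) and +14 (aorta). Analysis was repeated-measures ANOVA with Duncan's test.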

[4] = test system: Rattus norvegicus; test: Effect of compound was measured on serum total triglycerides in male Dawley rats at the dose of 0.2 mmol/kg (day+14).; assay type: functional, organism-based; outline: as §2
[5] = test system: Rattus norvegicus; test: Effect of compound was measured on serum total triglycerides in male Dawley rats at the dose of 0.2 mmol/kg (day+4).; assay type: functional, organism-based; outline: as §2
[6] = test system: Rattus norvegicus; test: Effect of compound was measured on serum total triglycerides in male Dawley rats at the dose of 0.2 mmol/kg (day+7).; assay type: functional, organism-based; outline: as §2
[7] = test system: Rattus norvegicus; test: Effect of compound was measured on serum total cholesterol in male Dawley rats at the dose of 0.2 mmol/kg (day+10).; assay type: functional, organism-based; outline: as §1
[8] = test system: Rattus norvegicus; test: Effect of compound was measured on serum total cholesterol in male Dawley rats at the dose of 0.2 mmol/kg (day+4).; assay type: functional, organism-based; outline: as §1
[9] = test system: Rattus norvegicus; test: Effect of compound was measured on serum alpha-lipoprotein in male Dawley rats at the dose of 0.4 mmol/kg (day+10).; assay type: functional
Outline: (§3)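 Male Sprague-Dawley rats (180-210 g) fed a high-cholesterol diet for 1 week before and throughout dosing. Groups of n = 6 were dosed orally twice daily for 14 days in 0.25% methylcellulose, with vehicle controls. Rats were fasted 16-18 h before orbital bleeds on days -1, +4, +7 and +10, and by aortic exsanguination on day +14. Serum α-lipoprotein cholesterol was measured by polyanionic precipitation, in mg/dL ± SD.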

[10] = test system: Rattus norvegicus; test: Effect of compound was measured on serum alpha-lipoprotein in male Dawley rats at the dose of 0.4 mmol/kg (day+4).; assay type: functional; outline: as §3
[11] = test system: Rattus norvegicus; test: Effect of compound was measured on serum alpha-lipoprotein in male Dawley rats at the dose of 0.4 mmol/kg (day+7).; assay type: functional; outline: as §3
[12] = test system: Rattus norvegicus; test: Effect of compound was measured on serum alpha-lipoprotein in male Dawley rats at the dose of 0.4 mmol/kg (day-1).; assay type: functional; outline: as §3
[13] = test system: Rattus norvegicus; test: Effect of compound was measured on serum alpha-lipoprotein in male Dawley rats at the dose of 0.4 mmol/kg (day14).; assay type: functional; outline: as §3
[14] = test system: Rattus norvegicus; test: Effect of compound was measured on serum alpha-lipoprotein in male Dawley rats at the dose of 0.2 mmol/kg (day+10).; assay type: functional; outline: as §3
[15] = test system: Rattus norvegicus; test: Effect of compound was measured on serum alpha-lipoprotein in male Dawley rats at the dose of 0.2 mmol/kg (day+14).; assay type: functional; outline: as §3
[16] = test system: Rattus norvegicus; test: Effect of compound was measured on serum alpha-lipoprotein in male Dawley rats at the dose of 0.2 mmol/kg (day+4).; assay type: functional; outline: as §3
[17] = test system: Rattus norvegicus; test: Effect of compound was measured on serum alpha-lipoprotein in male Dawley rats at the dose of 0.2 mmol/kg (day+7).; assay type: functional; outline: as §3
[18] = test system: Rattus norvegicus; test: Effect of compound was measured on serum alpha-lipoprotein in male Dawley rats at the dose of 0.2 mmol/kg (day-1).; assay type: functional; outline: as §3
[19] = test system: Rattus norvegicus; test: Effect of compound was measured on serum total cholesterol in male Dawley rats at the dose of 0.4 mmol/kg (day+10).; assay type: functional, organism-based; outline: as §1
[20] = test system: Rattus norvegicus; test: Effect of compound was measured on serum total cholesterol in male Dawley rats at the dose of 0.4 mmol/kg (day+14).; assay type: functional, organism-based; outline: as §1
[21] = test system: Rattus norvegicus; test: Effect of compound was measured on serum total cholesterol in male Dawley rats at the dose of 0.4 mmol/kg (day+4).; assay type: functional, organism-based; outline: as §1
[22] = test system: Rattus norvegicus; test: Effect of compound was measured on serum total cholesterol in male Dawley rats at the dose of 0.4 mmol/kg (day+7).; assay type: functional, organism-based; outline: as §1
[23] = test system: Rattus norvegicus; test: Effect of compound was measured on serum total cholesterol in male Dawley rats at the dose of 0.4 mmol/kg (day-1).; assay type: functional, organism-based; outline: as §1
[24] = test system: Rattus norvegicus; test: Effect of compound was measured on serum total triglycerides in male Dawley rats at the dose of 0.4 mmol/kg (day+10).; assay type: functional, organism-based; outline: as §2
[25] = test system: Rattus norvegicus; test: Effect of compound was measured on serum total triglycerides in male Dawley rats at the dose of 0.4 mmol/kg (day+14).; assay type: functional, organism-based; outline: as §2
[26] = test system: Rattus norvegicus; test: Effect of compound was measured on serum total triglycerides in male Dawley rats at the dose of 0.4 mmol/kg (day+4); assay type: functional, organism-based; outline: as §2
[27] = test system: Rattus norvegicus; test: Effect of compound was measured on serum total triglycerides in male Dawley rats at the dose of 0.4 mmol/kg (day+7).; assay type: functional, organism-based; outline: as §2
[28] = test system: Rattus norvegicus; test: Effect of compound was measured on serum total triglycerides in male Dawley rats at the dose of 0.4 mmol/kg (day-1); assay type: functional, organism-based; outline: as §2
[29] = test system: Rattus norvegicus; test: Effect of compound was measured on serum total triglycerides in male Dawley rats at the dose of 0.2 mmol/kg (day-1).; assay type: functional, organism-based; outline: as §2
[30] = test system: Rattus norvegicus; test: Effect of compound was measured on serum total cholesterol in male Dawley rats at the dose of 0.2 mmol/kg (day+14).; assay type: functional, organism-based; outline: as §1
[31] = test system: Rattus norvegicus; test: Effect of compound on liver CH levels in male Dawley rats at the dose of 0.2 mmol/kg; assay type: functional
Outline: (§4)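 Male Sprague-Dawley rats (180-210 g) were kept on a high-cholesterol diet for 1 week before and throughout treatment. Groups of n = 6 received drug in 0.25% methylcellulose orally twice daily for 14 days, or vehicle. After a 16-18 h fast, livers were excised at day +14 and homogenized in 0.1 M Tris-HCl pH 7.2 with 1.15% KCl. Lipids were extracted from 25% w/v homogenate and reported as g/100 g wet liver ± SD; groups compared by ANOVA and Duncan's test.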

[32] = test system: Rattus norvegicus; test: Effect of compound on liver CH levels in male Dawley rats at the dose of 0.4 mmol/kg; assay type: functional; design: unit: g/100 g wet liver; outline: as §4
[33] = test system: Rattus norvegicus; test: Effect of compound on liver TG levels in male Dawley rats at the dose of 0.2 mmol/kg; assay type: functional; outline: as §4
[34] = test system: Rattus norvegicus; test: Effect of compound on liver TG levels in male Dawley rats at the dose of 0.4 mmol/kg; assay type: functional; design: unit: g/100 g wet liver; outline: as §4
[35] = Effect of compound on liver to body weight ratio in male Dawley rats at the dose of 0.2 mmol/kg; assay type: functional
Outline: (§5)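 Male Sprague-Dawley rats (180-210 g) were kept on a cholesterol-rich diet and dosed orally twice daily for 14 days in 0.25% methylcellulose; vehicle controls received the same; n = 6 per group. After a 16-18 h fast, rats were exsanguinated at day +14. Livers were removed, rinsed in ice-cold buffer, blotted and weighed, and related to body weight. Data were analysed by repeated-measures ANOVA with Duncan's multiple range test.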

[36] = Effect of compound was measured on serum heparin-MnCl2 precipated ipoprotein Dawley rats at 0.2 mmol/kg dose(day+10).; assay type: functional
Outline: (§6)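 Cholesterol-fed male Sprague-Dawley rats, n = 6 per group, given compound or 0.25% methylcellulose orally twice daily for 14 days, and fasted 16-18 h before each bleed (days -1, +4, +7, +10, +14). Heparin-MnCl2 precipitable lipoprotein cholesterol was taken as serum total cholesterol minus α-lipoprotein cholesterol. It is reported as a ratio to α-LP cholesterol ± SD. Analysis was ANOVA with repeated measures and Duncan's test.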

[37] = Effect of compound was measured on serum heparin-MnCl2 precipated ipoprotein Dawley rats at 0.2 mmol/kg dose(day+14).; assay type: functional; outline: as §6
[38] = Effect of compound was measured on serum heparin-MnCl2 precipated ipoprotein Dawley rats at 0.2 mmol/kg dose(day+4).; assay type: functional; outline: as §6
[39] = Effect of compound was measured on serum heparin-MnCl2 precipated ipoprotein Dawley rats at 0.2 mmol/kg dose(day+7).; assay type: functional; outline: as §6
[40] = Effect of compound was measured on serum heparin-MnCl2 precipated ipoprotein Dawley rats at 0.2 mmol/kg dose(day-1).; assay type: functional; outline: as §6
[41] = Effect of compound was measured on serum heparin-MnCl2 precipated ipoprotein Dawley rats at 0.4 mmol/kg dose(day+10).; assay type: functional; outline: as §6
[42] = Effect of compound was measured on serum heparin-MnCl2 precipated ipoprotein Dawley rats at 0.4 mmol/kg dose(day+4).; assay type: functional; outline: as §6
[43] = Effect of compound was measured on serum heparin-MnCl2 precipated ipoprotein Dawley rats at 0.4 mmol/kg dose(day+7).; assay type: functional; outline: as §6
[44] = Effect of compound was measured on serum heparin-MnCl2 precipated ipoprotein Dawley rats at 0.4 mmol/kg dose(day-1).; assay type: functional; outline: as §6
[45] = Effect of compound on liver to body weight ratio in male Dawley rats at the dose of 0.4 mmol/kg; assay type: functional; outline: as §5
[46] = Effect of compound was measured on serum heparin-MnCl2 precipated ipoprotein Dawley rats at 0.4 mmol/kg dose(day+14).; assay type: functional; outline: as §6

Question: Which results are given for `O=C1C(O)=C(O)OC1c1ccc(Cl)cc1` (stereo unspecified)?
Answer: serum total cholesterol [1]: 204 mg/dL; serum total cholesterol [2]: 276 mg/dL; Serum total triglycerides [3]: 193 mg/dL; Serum total triglycerides [4]: 148 mg/dL; Serum total triglycerides [5]: 251 mg/dL; Serum total triglycerides [6]: 204 mg/dL; serum total cholesterol [7]: 161 mg/dL; serum total cholesterol [8]: 195 mg/dL; Alpha-lipoprotein cholesterol [9]: 52.2 mg/dL; Alpha-lipoprotein cholesterol [10]: 41.8 mg/dL; Alpha-lipoprotein cholesterol [11]: 46 mg/dL; Alpha-lipoprotein cholesterol [12]: 39.7 mg/dL; Alpha-lipoprotein cholesterol [13]: 61 mg/dL; Alpha-lipoprotein cholesterol [14]: 38.8 mg/dL; Alpha-lipoprotein cholesterol [15]: 48.5 mg/dL; Alpha-lipoprotein cholesterol [16]: 43.8 mg/dL; Alpha-lipoprotein cholesterol [17]: 42.5 mg/dL; Alpha-lipoprotein cholesterol [18]: 40.8 mg/dL; serum total cholesterol [19]: 135 mg/dL; serum total cholesterol [20]: 138 mg/dL; serum total cholesterol [21]: 154 mg/dL; serum total cholesterol [22]: 125 mg/dL; serum total cholesterol [23]: 196 mg/dL; Serum total triglycerides [24]: 139 mg/dL; Serum total triglycerides [25]: 87.8 mg/dL; Serum total triglycerides [26]: 167 mg/dL; Serum total triglycerides [27]: 147 mg/dL; Serum total triglycerides [28]: 193 mg/dL; Serum total triglycerides [29]: 313 mg/dL; serum total cholesterol [30]: 145 mg/dL; Liver CH levels [31]: 3.28; Liver CH levels [32]: 2.93; Liver TG [33]: 4.82; Liver TG [34]: 5.08; Ratio [35]: 3.8; Ratio [36]: 3.33; Ratio [37]: 2.2; Ratio [38]: 3.72; Ratio [39]: 4.03; Ratio [40]: 6.03; Ratio [41]: 1.75; Ratio [42]: 2.79; Ratio [43]: 1.74; Ratio [44]: 3.96; Ratio [45]: 3.6; Ratio [46]: 1.39
